The values that follow come from ChEMBL document CHEMBL1949539, “Synthesis and antikinetoplastid activity of a series of N,N'-substituted diamines” (Bioorg Med Chem Lett, 2012).

Data set [1] in a line: Selectivity ratio of IC50 for african green monkey Vero cells to IC50 for Leishmania donovani S1 promastigotes. Format: ADME, cell-based. The conditions noted are these: Vero cells versus Leishmania donovani S1 promastigotes, read-out: Ratio IC50. In a few lines:
(§1)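 Selectivity index was calculated as the IC50 in Vero cells divided by the IC50 in the parasite.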

The test system of a further data set is Trypanosoma cruzi. The experiment in a line: Antitrypanosomal activity against Trypanosoma cruzi clone CL-Brener epimastigotes after 14 days by alamar blue assay. Format: functional, organism-based. The conditions noted are these: 336 h. For orientation: Resazurin is reduced to fluorescent resorufin, in cell work by metabolically active cells.
Another data set has as its system Leishmania donovani. The experiment in a line: Antileishmanial activity against Leishmania donovani S1 promastigotes after 72 hrs by alamar blue assay. Format: functional, organism-based. Particulars: S1, 72 h.
Data set [2] can be described thus: Selectivity ratio of IC50 for african green monkey Vero cells to IC50 for Trypanosoma cruzi clone CL-Brener epimastigotes. Format: ADME, cell-based. Particulars: read-out: Ratio IC50. The method in brief: as §1
For the next data set, the system named is Trypanosoma brucei. Kind of data set: Antitrypanosomal activity against Trypanosoma brucei MITat 427 clone 221a trypomastigotes after 3 days by alamar blue assay. Format: functional, organism-based. Particulars: 72 h.
Data set [3] in a line: Selectivity ratio of IC50 for african green monkey Vero cells to IC50 for Trypanosoma brucei MITat 427 clone 221a trypomastigotes. Format: ADME, cell-based. Particulars: read-out: Ratio IC50. In a few lines:
as §1

Data set [4] has as its system Vero. The experiment in a line: Cytotoxicity against african green monkey Vero cells after 48 hrs by neutral red assay. Format: cell-based. Particulars: chlorocebus sabaeus.
In data set [5] the test system is Vero. The experiment in a line: Cytotoxicity against african green monkey Vero cells at 4.76 ug/ml after 48 hrs by neutral red assay. Format: cell-based. The conditions noted are these: chlorocebus sabaeus.

What is called IC50 is the point on the concentration scale where inhibition reaches its midpoint. `COc1cc(CNCCCCCCCCNCc2ccc(OCc3ccccc3)c(OC)c2)ccc1OCc1ccccc1`: the selectivity ratio in data set [1] came to 21; in data set [2] it was 6; in data set [3], 24. Moreover, the concentration for half-maximal inhibition (IC50) stood at 820 nM in the data set with Trypanosoma cruzi, 220 nM in the data set with Leishmania donovani, 190 nM in the data set on Trypanosoma brucei and 2700 nM with Vero [4].
Take `COc1ccc(CNCCCCNCc2ccc(OC)cc2)cc1`: the values for the selectivity ratio in data set [1] and in data set [3] were above 2 and above 5, respectively. Further, the IC50 in the data set on Trypanosoma cruzi was above 10000 nM; in the data set on Leishmania donovani, 8520 nM; with Trypanosoma brucei, 3200 nM. In addition, the Activity entry in the data set with Vero [5] is “Non-toxic”.
As for `COc1ccc(CNCCCCCCCCNCc2ccc(OC)c(O)c2)cc1O`, the selectivity ratio in data set [1] was above 0.3; in data set [3], above 2. The IC50 is above 10000 nM with Trypanosoma cruzi, 44400 nM with Leishmania donovani and 5500 nM in the data set on Trypanosoma brucei. In the data set on Vero [5], the Activity entry was “Non-toxic”.
For the compound `COc1cc(CNCCCNCc2ccc(OCc3ccccc3)c(OC)c2)ccc1OCc1ccccc1`, the selectivity ratio is 29 in data set [1], 8 in data set [2] and 35 in data set [3]. The IC50 with Trypanosoma cruzi is 810 nM; in the data set with Leishmania donovani, 230 nM; with Trypanosoma brucei, 190 nM; with Vero [4], 6650 nM.
`COc1ccc(CNCCCCNCc2ccc(OC)c(O)c2)cc1O`: the concentration for half-maximal inhibition (IC50) in the data set on Trypanosoma cruzi is above 10000 nM; in the data set with Leishmania donovani it was above 100000 nM; in the data set with Trypanosoma brucei, above 10000 nM. For the same compound, in the data set on Vero [5], the Activity result was “Non-toxic”.
For `COc1ccc(CNCCCCCCCCCCNCc2ccc(OC)c(O)c2)cc1O`, the selectivity ratio in data set [1] was above 2; in data set [3], above 11. Besides, the IC50 with Trypanosoma cruzi was above 10000 nM; with Leishmania donovani, 4500 nM; with Trypanosoma brucei, 960 nM. In addition, the Activity result with Vero [5] was “Non-toxic”.
Turning to `CC1CS(=O)(=O)CCN1/N=C/c1ccc([N+](=O)[O-])o1` (centres undefined) [NIFURTIMOX], the figures for the IC50 with Trypanosoma cruzi and in the data set on Trypanosoma brucei were 2100 nM and 1700 nM, respectively.
In the case of `COc1cc(CNCCCCCCNCc2ccc(OCc3ccccc3)c(OC)c2)ccc1OCc1ccccc1`, the selectivity ratio was above 40 in data set [1], above 11 in data set [2] and above 44 in data set [3]. Further, the IC50 in the data set with Trypanosoma cruzi stood at 740 nM; in the data set with Leishmania donovani it was 210 nM; in the data set on Trypanosoma brucei it was 190 nM. For the same compound, the Activity result with Vero [5] is “Non-toxic”.
As for `COc1ccc(CNCCCCCCCCCCNCc2ccc(OC)cc2)cc1`, the selectivity ratio was above 8 in data set [1] and above 5 in data set [2]. Also, the results for the IC50 in the data set on Trypanosoma cruzi, in the data set with Leishmania donovani and in the data set with Trypanosoma brucei were 2300 nM, 1450 nM and above 10000 nM, respectively. For the same compound, in the data set on Vero [5], the Activity entry is recorded as “Non-toxic”.
Regarding `COc1ccc(CNCCCNCc2ccc(OC)c(O)c2)cc1O`, the figures for the concentration for half-maximal inhibition (IC50) in the data set on Trypanosoma cruzi, with Leishmania donovani and in the data set with Trypanosoma brucei were above 10000 nM, above 100000 nM and above 10000 nM, respectively. Besides, the Activity entry in the data set with Vero [5] is “Non-toxic”.
In the case of `COc1cc(CNCCCCNCc2ccc(OCc3ccccc3)c(OC)c2)ccc1OCc1ccccc1`, the selectivity ratio came out at 37 in data set [1], 12 in data set [2] and 52 in data set [3]. In addition, the IC50 in the data set on Trypanosoma cruzi is 730 nM; in the data set on Leishmania donovani it was 240 nM; in the data set with Trypanosoma brucei, 170 nM; in the data set with Vero [4], 2700 nM.
For `COc1ccc(CNCCCCCCNCc2ccc(OC)cc2)cc1`, the figures for the selectivity ratio in data set [1] and in data set [3] were 2 and 60, respectively. Moreover, the half-maximal inhibitory concentration (IC50) in the data set with Trypanosoma cruzi was above 10000 nM; with Leishmania donovani, 6730 nM; in the data set with Trypanosoma brucei it was 220 nM; with Vero [4], 8320 nM.
In the case of `COc1ccc(CNCCCCCCNCc2ccc(OC)c(O)c2)cc1O`, the selectivity ratio in data set [1] is above 0.3. For the same compound, the IC50 was above 10000 nM with Trypanosoma cruzi, 43800 nM with Leishmania donovani and above 10000 nM in the data set on Trypanosoma brucei. Also, the Activity entry in the data set on Vero [5] was “Non-toxic”.
For `COc1cc(CNCCCCCCCCCCNCc2ccc(OCc3ccccc3)c(OC)c2)ccc1OCc1ccccc1`, the selectivity ratio in data set [1] is above 6; in data set [2], above 10; in data set [3], above 67. Further, the half-maximal inhibitory concentration (IC50) in the data set with Trypanosoma cruzi is 800 nM; with Leishmania donovani it was 1200 nM; with Trypanosoma brucei it was 110 nM. Also, the Activity entry in the data set on Vero [5] is given as “Non-toxic”.
As to `COc1ccc(CNCCCNCc2ccc(OC)cc2)cc1`, the selectivity ratio in data set [1] was above 12; in data set [3], above 7. For the same compound, the figures for the half-maximal inhibitory concentration (IC50) in the data set on Trypanosoma cruzi, in the data set on Leishmania donovani and with Trypanosoma brucei were above 10000 nM, 1240 nM and 2040 nM, respectively. The Activity entry with Vero [5] is recorded as “Non-toxic”.
For `C[C@@H]1[C@H](O)[C@@H](C)/C=C/C=C/C=C/C=C/C=C/C=C/C=C/[C@H](O[C@@H]2O[C@H](C)[C@@H](O)[C@H](N)[C@@H]2O)C[C@@H]2O[C@](O)(C[C@@H](O)C[C@@H](O)[C@H](O)CC[C@@H](O)C[C@@H](O)CC(=O)O[C@H]1C)C[C@H](O)[C@H]2C(=O)O` [AMPHOTERICIN B], in the data set on Leishmania donovani, the concentration for half-maximal inhibition (IC50) was 320 nM.
Take `COc1ccc(CNCCCCCCCCNCc2ccc(OC)cc2)cc1`: the results for the selectivity ratio in data set [1] and in data set [3] were above 5 and above 2, respectively. Besides, the figures for the half-maximal inhibitory concentration (IC50) in the data set with Trypanosoma cruzi, in the data set with Leishmania donovani and with Trypanosoma brucei were above 10000 nM, 1560 nM and 5500 nM, respectively. For the same compound, the Activity entry with Vero [5] is recorded as “Non-toxic”.
`c1ccc(CNCCCNCc2ccccc2)cc1`: the selectivity ratio in data set [1] is above 27; in data set [3], above 3. Further, the figures for the half-maximal inhibitory concentration (IC50) in the data set on Trypanosoma cruzi, in the data set with Leishmania donovani and in the data set with Trypanosoma brucei were above 10000 nM, 11000 nM and 6450 nM, respectively. For the same compound, in the data set on Vero [5], the Activity entry was “Non-toxic”.
